The list is not random: actives were taken first. Their share in the collection is about 3.5%.
MrgX1 agonist: activates human MrgX1 receptor signaling; MrgX1-HEK293 cells, Fluo-4 calcium fluorescence, agonist mode; active compounds read high; B-score at 10 µM; hit rate 0.44% among 310,000; AID 588627;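 active means calcium response B-score plate-corrected fluorescence ratio at least 3 library SD, with starting fluorescence B-score inside 5 SD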
Target sequence (Q96LB2 whole entry, looked up): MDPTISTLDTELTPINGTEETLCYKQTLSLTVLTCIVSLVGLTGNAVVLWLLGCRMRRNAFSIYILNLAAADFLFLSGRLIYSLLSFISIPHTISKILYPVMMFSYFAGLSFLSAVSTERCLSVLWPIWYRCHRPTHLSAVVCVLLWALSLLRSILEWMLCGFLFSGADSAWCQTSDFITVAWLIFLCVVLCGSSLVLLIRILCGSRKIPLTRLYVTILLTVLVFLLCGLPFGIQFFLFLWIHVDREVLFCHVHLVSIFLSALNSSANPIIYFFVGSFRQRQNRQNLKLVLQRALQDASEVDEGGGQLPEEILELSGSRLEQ
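Test system: Stable human MrgX1 HEK293 cell line | Schedule: Overnight plating before 1 h dye loading | Read-out basis: Baseline-normalised fluorescence change ratio, B-scored | Detection: Kinetic calcium dye fluorescence, Fluo-4 NW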
MrgX1 allo act: allosterically activates human MrgX1 receptor signaling; hit rate 0.63% among 310,000; AID 588675; MrgX1-HEK293, Fluo-4 calcium flux, FDSS; active compounds read high; B-score at 10 µM;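 active means plate-corrected calcium response at least 3 library SD above typical, normal starting fluorescence, not activating the receptor alone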;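 further: compound read alongside a low EC10 to EC30 dose of BAM8-22 agonist; peak minus trough fluorescence over baseline measured at the second addition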
MrgX1 antagonist: human MrgX1 receptor antagonism, primary screen; hit rate 1.3% among 310,000; MRGX1-HEK293 calcium flux, Fluo-4, BAM8-22 antagonism; active compounds read low; AID 588676; B-score at 10 µM; Q96LB2;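 active means calcium-response B-score plate-corrected more than 3 library SD below zero, starting fluorescence within 5 deviations, no agonist response on first addition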;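 further: peak minus trough fluorescence over baseline after final BAM8-22 challenge near maximal dose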
RGS4 act: potentiators or activators of RGS4. HEK293 M3R/inducible RGS4, carbachol calcium flux Fluo4; active compounds read low. B-score at 10 µM. hit rate 0.92% among 310,000;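 active means B-score of the integrated calcium signal more than 4 SD below the library mean, with starting fluorescence not abnormally high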;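 further: negative B-score means reduced calcium response which marks RGS4 activation or potentiation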
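Test system: HEK293 cells with stable M3R and inducible RGS4; also added: carbachol at ECmax as muscarinic agonist stimulus; schedule: dye loading 30 min 37 °C, buffer rest 30 min RT; technique: kinetic calcium fluorescence imaging with Fluo4-AM dye, 2 µM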
RGS4 inh: inhibitors of human RGS4 | P49798 | HEK293 M3R/RGS4 inducible, Fluo-4 calcium flux; active compounds read high; triggered by carbachol at its EC20 | B-score at 10 µM | hit rate 0.45% among 310,000;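 active means B-score, a plate-corrected calcium signal, over three deviations above library mean, with baseline fluorescence within five deviations of library mean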;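 further: RGS4 expression induced by doxycycline in cells with stable M3 receptor; B-score is computed from the integrated fluorescence ratio over baseline after carbachol; higher B-score means a larger calcium signal and so more RGS4 inhibition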
Target sequence (P49798 whole entry, looked up): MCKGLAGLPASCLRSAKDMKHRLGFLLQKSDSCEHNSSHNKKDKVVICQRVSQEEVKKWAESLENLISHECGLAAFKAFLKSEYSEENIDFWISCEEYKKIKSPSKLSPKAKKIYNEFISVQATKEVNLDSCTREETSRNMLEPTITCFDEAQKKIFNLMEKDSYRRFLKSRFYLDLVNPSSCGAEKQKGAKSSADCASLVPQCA
Starred values were filed as active, the others as inactive; i = inactive; / = no result shown.

SMILES	MrgX1 agonist	MrgX1 allo act	MrgX1 antagonist	RGS4 act	RGS4 inh
CC(=O)c1cccc(NC(=O)CSc2nc(=O)n(CCN3CCOCC3)c3c2CCC3)c1	i	i	i	i	i
Cc1csc(NC(=O)CCNC(=O)c2ccc([N+](=O)[O-])cc2)n1	i	i	i	i	i
CC(NC(=O)c1cccs1)C1CCCO1 (configuration not stated)	i	i	i	i	i
COc1ccc(/C=N\NC(=O)c2ccc(F)cc2)cc1COc1cc(F)ccc1[N+](=O)[O-]	i	i	i	-9.8*	i
COc1cc(NC(=O)COC(=O)[C@@H]2CCCN2S(=O)(=O)c2ccc(Cl)cc2)cc(OC)c1OC	i	8.9*	i	/	/
CC(C)CN1C(=S)SC(C)(C)C1n1oc(=O)n(-c2ccc(Cl)cc2)c1=O (configuration not stated)	i	i	i	-11*	i
N#C/C(C(N)=O)=C1/CCCN1Cc1ccccc1	i	i	i	i	i
O=C(CSc1ccc(-c2cccs2)nn1)NCCc1ccccc1	i	i	i	i	i
COC(=O)c1[nH]c2ccccc2c1NC(=O)CN1CCCCCC1	i	i	i	i	i
COc1ccc(/C=C2/C(=O)N(c3ccccc3)N=C2C)cc1	i	i	i	i	i
CC1CC(=O)c2c(cc3c(-c4c(O)cc(O)c5c(O)c6c(cc45)OC(C)CC6=O)c(O)cc(O)c3c2O)O1 (configuration not stated)	i	i	-6.8*	i	i
O=C(Nc1ccccc1O)c1ccccc1O	i	i	-5.8*	i	i
O=[N+]([O-])/C=C/c1cc2ccccc2[nH]1	41*	i	i	i	i
O=[N+]([O-])c1cc(Br)c2nsnc2c1N1CCOCC1	59*	i	i	i	i
COc1ccc2ccccc2c1-c1sc(Nc2ccccc2)n[n+]1-c1ccc(F)cc1	i	i	-5.9*	i	i
CC1=NN(/C(=N\c2nnc(C)s2)Nc2ccc(C)cc2)[C@H](c2ccc(C)cc2)S1	30*	i	i	i	i
Cc1c(-n2cc(C(=O)c3cc(Cl)ccc3O)cc(C#N)c2=O)c(=O)n(-c2ccccc2)n1C	i	7.8*	i	i	i
Cn1c(=O)c2c(nc(CN3CCc4ccccc4C3)n2Cc2ccc(Cl)cc2)n(C)c1=O	i	i	i	i	i
COCCCNc1oc(COc2ccc(Cl)cc2Cl)nc1C#N	i	i	i	i	i
O=C(CNS(=O)(=O)c1cccs1)NCc1ccccc1	i	i	i	i	i
O=C1c2ccccc2-c2c1cccc2C(=O)N1CCCCC1	i	i	i	i	i
COc1ccc(S(=O)(=O)Cc2ccc(C(=O)N3CCN(c4cc(Cl)ccc4C)CC3)o2)cc1	i	i	i	-8.2*	i
CC(=O)Nc1ccc(NC(=O)c2ccccc2C)cc1	i	i	i	i	i
CC1CN(C(=O)COC(=O)c2ccc(C#N)cc2)CC(C)O1 (configuration not stated)	i	i	i	i	i
Cn1ncc2c(N3CCN(c4ccccc4F)CC3)ncnc21	i	i	i	i	i
SMILES	MrgX1 agonist	MrgX1 allo act	MrgX1 antagonist	RGS4 act	RGS4 inh
CC(C)C(OC(=O)CN1C(=O)COc2ccccc21)C(=O)NC1CCCCC1 (configuration not stated)	i	i	i	i	i
COC1=NS(=O)(=O)c2ccccc21	i	i	i	i	i
O=C(Nc1ccc(Oc2ccccc2)nc1)C1CCCCN1Cc1ccco1 (configuration not stated)	i	i	i	i	i
COc1ccccc1/C=C(\C#N)C(=O)c1cccn1C	32*	i	i	i	i
O=[N+]([O-])c1ccc(C2CCCC/C2=N/OCc2ccccc2F)c([N+](=O)[O-])c1 (configuration not stated)	i	i	i	-7.7*	i
CCCN1C2=C(C(=O)CC(C)(C)C2)C(c2ccc(F)cc2)C2=C1c1ccccc1C2=O (configuration not stated)	i	i	-8.7*	i	i
COc1ccc(CNC(=O)C2CCN(C(=O)Cc3ccccc3)CC2)cc1	i	i	i	i	i
COc1ccc(-c2nc(CSCC(=O)NCc3ccco3)c(C)o2)cc1	i	i	-5.4*	i	i
CC(CCc1ccccc1)NC(=O)COc1cc(F)ccc1[N+](=O)[O-] (configuration not stated)	i	8.3*	i	i	i
CC(=O)Nc1ccc(NC(=O)C(C)OC(=O)/C(C#N)=C/c2ccc(N(C)C)cc2)cc1 (configuration not stated)	i	i	i	i	i
COC(=O)c1cccc(NC(=O)CCNC(=O)c2ccc([N+](=O)[O-])cc2)c1	i	i	-7.8*	i	i
CN(CCc1ccccc1)C1CCCN(S(=O)(=O)N(C)C)C1 (configuration not stated)	i	i	i	i	i
Cc1nn(CC(=O)NCc2ccccc2Cl)c(C)c1[N+](=O)[O-]	i	i	i	i	i
CCCOc1ccc(NC(=O)c2c(-c3ccccc3)noc2C)cc1	i	i	i	i	i
O=C(c1ccc(Cl)nc1)c1cccs1	i	i	i	i	i
COc1ccc(C(=O)NNC(=S)NC(=O)c2cccnc2)cc1	i	i	i	i	i
Cn1c(Cn2c(C(F)(F)F)nc3ccccc32)nc2ccccc21	i	i	-4.9*	i	i
O=C(O)Cn1cc(/C=c2/sc3nc4ccccc4n3c2=O)c2ccccc21	27*	i	i	i	i
C/C(=C\c1ccccc1)C(=O)N1CCN(c2cccc(C(F)(F)F)c2)CC1	i	i	-4.9*	i	i
O=C(NCC1(N2CCOCC2)CCCCC1)c1cccc(S(=O)(=O)N2CCc3ccccc3C2)c1	i	i	i	i	i
Cn1c(N)c(S(=O)(=O)N2CCCC2)c(=O)n(C)c1=O	i	i	i	i	i
COC(=O)CCCC(=O)NC1CCCc2c1cnn2-c1ccc(F)cc1F (configuration not stated)	i	i	i	i	i

Source: PubChem BioAssay
